Results published in ChEMBL document CHEMBL1133975, “Isoxazolyl, oxazolyl, and thiazolylpropionic acid derivatives as potent alpha(4)beta(1) integrin antagonists” (Bioorg Med Chem Lett, 2001).

Columns and labels:
Integrin alpha-4/beta-1 [1] = target: T1, Integrin alpha-4/beta-1 (Homo sapiens, UniProt P05556+P13612); assay: Inhibition of Alpha4-beta1 integrin in Jurkat cells (Not active); format: cell-based
Procedure, shortened: (§1)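 Calcein-labelled Jurkat cells were allowed to bind human recombinant sVCAM-1 in the presence of serial dilutions of compound, giving IC50. Values are means ± standard error of the number of independent experiments.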

Integrin alpha-4/beta-1 [2] = target: T1, Integrin alpha-4/beta-1; assay: Inhibition of Alpha4-beta1 integrin in Jurkat cells; format: cell-based; procedure, shortened: as §1
Integrin alpha-4/beta-1 [3] = target: T1, Integrin alpha-4/beta-1; assay: Inhibition of VCAM binding to Alpha4-beta1 integrin of human eosinophil cell; format: protein-complex assay
Integrin alpha-4/beta-1 [4] = target: T1, Integrin alpha-4/beta-1; assay: Inhibition of human recombinant sVCAM-1 binding to alpha4-beta1 integrin (VLA-4) in ELISA; format: protein-complex assay

T1 sequence (P05556 whole entry): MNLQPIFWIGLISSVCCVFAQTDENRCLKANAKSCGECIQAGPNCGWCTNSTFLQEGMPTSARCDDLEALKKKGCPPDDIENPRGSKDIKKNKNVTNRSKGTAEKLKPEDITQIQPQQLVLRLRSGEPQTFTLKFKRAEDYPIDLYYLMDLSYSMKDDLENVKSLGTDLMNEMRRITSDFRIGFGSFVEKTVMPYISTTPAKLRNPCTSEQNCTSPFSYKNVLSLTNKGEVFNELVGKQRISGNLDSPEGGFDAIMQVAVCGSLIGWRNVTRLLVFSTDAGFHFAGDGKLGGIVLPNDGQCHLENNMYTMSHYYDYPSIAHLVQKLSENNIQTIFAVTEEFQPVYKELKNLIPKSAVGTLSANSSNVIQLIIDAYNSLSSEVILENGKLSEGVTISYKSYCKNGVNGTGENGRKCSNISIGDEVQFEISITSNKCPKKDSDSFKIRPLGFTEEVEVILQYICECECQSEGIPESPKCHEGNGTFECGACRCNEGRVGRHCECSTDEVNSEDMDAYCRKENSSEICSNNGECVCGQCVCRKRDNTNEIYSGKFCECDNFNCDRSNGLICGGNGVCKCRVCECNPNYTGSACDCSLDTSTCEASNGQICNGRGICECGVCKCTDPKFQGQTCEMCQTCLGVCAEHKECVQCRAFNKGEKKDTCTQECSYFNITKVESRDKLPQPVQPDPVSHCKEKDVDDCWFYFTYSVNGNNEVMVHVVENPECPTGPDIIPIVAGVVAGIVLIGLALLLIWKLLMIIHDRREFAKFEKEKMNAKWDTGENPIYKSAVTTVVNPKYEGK
T1 sequence (P13612 whole entry): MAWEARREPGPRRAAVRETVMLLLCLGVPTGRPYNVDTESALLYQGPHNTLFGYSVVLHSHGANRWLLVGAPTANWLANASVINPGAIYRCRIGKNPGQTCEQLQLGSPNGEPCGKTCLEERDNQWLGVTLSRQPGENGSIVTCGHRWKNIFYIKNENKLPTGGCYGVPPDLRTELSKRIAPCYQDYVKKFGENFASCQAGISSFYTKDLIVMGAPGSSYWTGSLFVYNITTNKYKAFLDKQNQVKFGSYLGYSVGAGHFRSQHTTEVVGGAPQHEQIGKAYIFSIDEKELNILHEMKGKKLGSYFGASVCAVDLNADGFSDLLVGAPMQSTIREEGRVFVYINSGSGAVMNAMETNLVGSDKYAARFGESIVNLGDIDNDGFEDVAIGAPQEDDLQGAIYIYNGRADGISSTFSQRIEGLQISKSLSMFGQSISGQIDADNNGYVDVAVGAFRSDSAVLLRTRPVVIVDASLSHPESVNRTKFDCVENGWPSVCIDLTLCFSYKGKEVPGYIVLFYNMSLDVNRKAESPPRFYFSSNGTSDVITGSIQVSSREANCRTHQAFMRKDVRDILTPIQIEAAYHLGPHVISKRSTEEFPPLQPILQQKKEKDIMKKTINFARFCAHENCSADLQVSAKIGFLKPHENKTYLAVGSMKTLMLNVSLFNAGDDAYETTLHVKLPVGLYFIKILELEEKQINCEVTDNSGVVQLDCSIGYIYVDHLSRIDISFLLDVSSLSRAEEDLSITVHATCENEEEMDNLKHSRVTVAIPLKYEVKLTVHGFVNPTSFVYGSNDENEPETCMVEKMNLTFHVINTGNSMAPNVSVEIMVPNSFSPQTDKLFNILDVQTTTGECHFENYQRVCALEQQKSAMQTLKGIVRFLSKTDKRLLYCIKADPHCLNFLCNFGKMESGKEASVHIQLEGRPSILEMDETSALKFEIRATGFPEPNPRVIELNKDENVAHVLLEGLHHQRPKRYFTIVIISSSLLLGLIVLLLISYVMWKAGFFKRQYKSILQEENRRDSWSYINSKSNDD

| Compound | IC50 (Integrin alpha-4/beta-1 [1]) | IC50 (Integrin alpha-4/beta-1 [2]) | IC50 (Integrin alpha-4/beta-1 [3]) | IC50 (Integrin alpha-4/beta-1 [4]) |
| --- | --- | --- | --- | --- |
| Cc1ccccc1NC(=O)Nc1ccc(CC(=O)N[C@@H](CC(C)C)c2cc(-c3cccc(C(=O)O)c3)on2)cc1 | Not Active |  |  |  |
| Cc1ccccc1NC(=O)Nc1ccc(CC(=O)N[C@@H](CC(C)C)c2ncc(CCC(=O)O)o2)cc1 |  | 45 nM | 171 nM |  |
| COc1cc(CC(=O)N[C@@H](CC(C)C)c2cc(CCC(=O)O)on2)ccc1NC(=O)Nc1ccccc1C |  | 0.69 nM | 1 nM |  |
| Cc1ccccc1NC(=O)Nc1ccc(CC(=O)N[C@@H](CC(C)C)c2ncc(CCC(N)=O)s2)cc1 |  |  |  | Not Active |
| Cc1ccccc1NC(=O)Nc1ccc(CC(=O)N[C@@H](CC(C)C)c2cc(-c3ccccc3C(=O)O)on2)cc1 | Not Active |  |  |  |

Other lines, results leading:

| IC50 (Integrin alpha-4/beta-1 [1]) | IC50 (Integrin alpha-4/beta-1 [2]) | IC50 (Integrin alpha-4/beta-1 [3]) | IC50 (Integrin alpha-4/beta-1 [4]) | Compound |
| --- | --- | --- | --- | --- |
|  | 88 nM | 495 nM |  | Cc1ccccc1NC(=O)Nc1ccc(CC(=O)N[C@@H](CC(C)C)C2=NOC(CCC(=O)O)C2)cc1 (stereo partly drawn) |
|  | 27 nM | 143 nM |  | Cc1ccccc1NC(=O)Nc1ccc(CC(=O)N[C@@H](CC(C)C)c2cc(CCC(=O)O)on2)cc1 |
|  | 16 nM | 180 nM |  | Cc1ccccc1NC(=O)Nc1ccc(CC(=O)N[C@@H](CC(C)C)c2ncc(CCC(=O)O)s2)cc1 |
|  | 2400 nM |  |  | Cc1ccccc1NC(=O)Nc1ccc(CC(=O)N[C@@H](CC(C)C)c2ncc(CC(=O)O)s2)cc1 |
|  | 67 nM | 347 nM |  | Cc1ccccc1NC(=O)Nc1ccc(CC(=O)N[C@@H](CC(C)C)C2=NOC(CCC(=O)O)(CCC(=O)O)C2)cc1 |
|  | 2040 nM |  |  | Cc1ccccc1NC(=O)Nc1ccc(CC(=O)N[C@@H](CC(C)C)c2nc(CCC(=O)O)cs2)cc1 |
|  | 1800 nM |  |  | Cc1ccccc1NC(=O)Nc1ccc(CC(=O)N[C@@H](CC(C)C)c2cc(CCCC(=O)O)on2)cc1 |
